How the values were obtained:
[1] = target: T1, Adenosine receptor A1 (Homo sapiens) (UniProt P30542); test: Inhibition of [125I]DPCPX binding to human cloned adenosine A1 receptor expressed in CHO cells at 1 uM after 120 mins by scintillation counting; type: cell-based; settings: in the assay text read “[3H]DPCPX” for “[125I]DPCPX”
T1 sequence (whole entry): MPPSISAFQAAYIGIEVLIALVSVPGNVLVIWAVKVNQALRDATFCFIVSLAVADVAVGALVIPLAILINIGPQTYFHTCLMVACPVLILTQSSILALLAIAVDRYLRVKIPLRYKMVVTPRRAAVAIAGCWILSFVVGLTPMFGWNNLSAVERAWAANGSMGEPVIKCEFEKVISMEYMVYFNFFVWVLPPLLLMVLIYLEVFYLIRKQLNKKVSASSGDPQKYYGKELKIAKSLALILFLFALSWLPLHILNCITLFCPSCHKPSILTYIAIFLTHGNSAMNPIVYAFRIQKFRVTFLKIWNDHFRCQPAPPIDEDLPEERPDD
In short: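 Membranes from hA1 CHO (50 μg protein) with [3H]DPCPX 1 nM, 50 mM Tris-HCl pH 7.4, 120 min at 25 °C; nonspecific binding defined by 10 μM CHA. Percent inhibition at 1 μM test compound.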

[2] = target: T2, Adenosine receptor A2b (Homo sapiens) (UniProt P29275); test: Antagonist activity at human adenosine A2B receptor expressed in CHO cells assessed as inhibition of NECA-stimulated [3H]cAMP production at 1 uM by scintillation counting; type: functional, cell-based
T2 sequence (whole entry): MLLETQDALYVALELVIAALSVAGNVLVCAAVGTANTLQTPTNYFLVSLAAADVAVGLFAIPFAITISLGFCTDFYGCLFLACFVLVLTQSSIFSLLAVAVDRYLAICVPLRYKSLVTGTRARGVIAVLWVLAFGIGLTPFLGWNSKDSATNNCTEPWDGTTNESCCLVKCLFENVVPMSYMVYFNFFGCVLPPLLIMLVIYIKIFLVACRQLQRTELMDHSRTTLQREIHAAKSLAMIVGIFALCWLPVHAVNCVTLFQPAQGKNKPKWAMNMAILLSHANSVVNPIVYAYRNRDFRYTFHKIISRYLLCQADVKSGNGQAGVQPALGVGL
In short: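 Suspended CHO cells stably expressing hA2B (1 × 10⁶ cells/assay) in buffer with adenosine deaminase 2 IU/mL and Ro 20-1724, preincubated 10 min at 37 °C, pH 7.4. Stimulated with NECA 200 nM; compound at 1 μM; percent inhibition reported. Stopped with cold 6% TCA, ether-extracted, cAMP quantified by [3H]cAMP competition with beef adrenal binding protein.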

[3] = target: T3, Adenosine receptor A3 (Homo sapiens, UniProt P0DMS8); test: Antagonist activity at human cloned adenosine A3 receptor expressed in CHO cells assessed as inhibition of Cl-IB-MECA-inhibited [3H]cAMP production by scintillation counting; type: functional, cell-based
T3 sequence (P0DMS8 whole entry): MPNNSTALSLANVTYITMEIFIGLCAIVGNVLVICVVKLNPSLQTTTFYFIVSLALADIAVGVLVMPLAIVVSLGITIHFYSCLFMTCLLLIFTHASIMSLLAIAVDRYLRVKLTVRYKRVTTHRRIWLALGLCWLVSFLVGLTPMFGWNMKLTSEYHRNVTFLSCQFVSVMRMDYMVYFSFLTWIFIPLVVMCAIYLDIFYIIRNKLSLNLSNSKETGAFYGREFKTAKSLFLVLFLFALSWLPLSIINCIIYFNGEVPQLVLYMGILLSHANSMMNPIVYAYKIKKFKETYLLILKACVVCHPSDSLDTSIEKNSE
In short: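 hA3-transfected CHO cells (1 × 10⁶ cells/assay), preincubated 10 min at 37 °C with adenosine deaminase 2 IU/mL plus Ro 20-1724, pH 7.4; forskolin 1 μM and Cl-IB-MECA 100 nM present. Stopped with cold 6% TCA; cAMP measured by [3H]cAMP binding-protein competition. IC50 from sigmoid nonlinear regression, mean ± SEM of four experiments; single-point data at 1 μM as percent inhibition.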

[4] = target: Adenosine receptor A2a (Homo sapiens) (UniProt P29274); test: Inhibition of [125I]Z241385 binding to human cloned adenosine A2A receptor expressed in CHO cells at 1 uM after 120 mins by scintillation counting; type: cell-based
Sequence of Adenosine receptor A2a (Homo sapiens) (P29274 whole entry): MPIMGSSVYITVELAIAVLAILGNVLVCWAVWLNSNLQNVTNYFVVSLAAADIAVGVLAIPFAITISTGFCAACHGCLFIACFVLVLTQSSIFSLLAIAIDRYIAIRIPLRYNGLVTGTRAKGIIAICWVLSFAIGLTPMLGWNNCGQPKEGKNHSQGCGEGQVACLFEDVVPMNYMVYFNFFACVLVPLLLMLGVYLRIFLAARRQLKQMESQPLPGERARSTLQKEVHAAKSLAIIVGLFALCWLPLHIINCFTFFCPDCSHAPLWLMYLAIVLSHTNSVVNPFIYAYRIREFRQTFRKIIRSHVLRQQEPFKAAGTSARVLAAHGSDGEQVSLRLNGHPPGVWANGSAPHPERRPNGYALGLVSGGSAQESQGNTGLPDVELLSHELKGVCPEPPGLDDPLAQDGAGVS

[5] = target: T3, Adenosine receptor A3; test: Displacement of [125I]AB-MECA from human cloned adenosine A3 receptor expressed in CHO cells after 120 mins by scintillation counting; type: cell-based
In short: (§1)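 hA3 CHO membranes (50 μg protein) incubated with [125I]AB-MECA 0.5 nM in 50 mM Tris-HCl, 10 mM MgCl2, 1 mM EDTA, pH 7.4, 120 min at 4 °C; six to eight ligand concentrations. Nonspecific binding with 1 μM AB-MECA. Ki via Cheng–Prusoff, mean ± SEM of four assays in duplicate; percent inhibition given at 1 μM.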

[6] = target: T4, Adenosine receptor A3 (Homo sapiens) (UniProt P0DMS8); test: Inhibition of [125I]AB-MECA binding to human cloned adenosine A3 receptor expressed in CHO cells at 1 uM after 120 mins by scintillation counting; type: cell-based; in short: as §1
T4 sequence (whole entry): T3 sequence (P0DMS8 whole entry)

[7] = target: T4, Adenosine receptor A3 (Homo sapiens); settings: CHO, 1 uM

| inhibition [1] [%] | inhibition [2] [%] | IC50 [3] [µM] | inhibition [4] [%] | Ki [5] [µM] | inhibition [6] [%] | inhibition [7] [%] | SMILES |
| --- | --- | --- | --- | --- | --- | --- | --- |
| 1 | 5 |  | 1 |  | 16 |  | COc1ccc(-n2cc3nc(-c4ccccc4)[nH]c(=O)c3n2)cc1 |
| 22 | 4 |  | 10 |  | 10 |  | O=c1[nH]c(-c2ccccc2)nc2cn(-c3ccccc3)nc12 |
| 9 | 2 | 0.087 | 1 | 0.016 |  |  | Cc1nc2cn(-c3ccccc3)nc2c(=O)[nH]1 |
| 1 | 4 | 0.046 | 1 | 0.01 |  |  | Cc1ccc(-n2cc3nc(C)[nH]c(=O)c3n2)cc1 |
| 11 | 4 |  | 1 | 0.9 |  | 6 | O=c1[nH]c(Cc2ccccc2)nc2cn(-c3ccccc3)nc12 |

The remaining lines, values behind:

| SMILES | inhibition [1] [%] | inhibition [2] [%] | IC50 [3] [µM] | inhibition [4] [%] | Ki [5] [µM] | inhibition [6] [%] | inhibition [7] [%] |
| --- | --- | --- | --- | --- | --- | --- | --- |
| O=c1[nH]cnc2cn(-c3ccccc3)nc12 | 1 | 3 | 0.725 | 1 | 0.185 |  |  |
| COc1ccc(-n2cc3nc[nH]c(=O)c3n2)cc1 | 2 | 3 | 0.27 | 1 | 0.054 |  |  |
| O=c1[nH]c(=O)c2nn(-c3ccccc3)cc2[nH]1 | 4 | 2 |  | 5 |  | 12 |  |
| CCc1nc2cn(-c3ccccc3)nc2c(=O)[nH]1 | 11 | 1 | 0.245 | 6 | 0.052 |  |  |
| COc1ccc(-n2cc3nc(Cc4ccccc4)[nH]c(=O)c3n2)cc1 | 10 | 4 | 0.85 | 1 | 0.25 |  |  |
| CCc1nc2cn(-c3ccc(OC)cc3)nc2c(=O)[nH]1 | 1 | 5 | 0.063 | 1 | 0.014 |  |  |
| Cc1cccc(-n2cc3nc(C)[nH]c(=O)c3n2)c1 | 4 | 2 | 0.354 | 1 | 0.072 |  |  |
| Nc1nc(NCCc2ccc(O)cc2)nc2nc(-c3ccco3)nn12 |  |  |  |  |  | 5 | 2 |
| COc1ccc(-n2cc3nc(C)[nH]c(=O)c3n2)cc1 | 5 | 2 | 0.0052 | 1 | 0.0012 |  |  |

— ChEMBL document CHEMBL1155223, “2-Phenylpyrazolo[4,3-d]pyrimidin-7-one as a new scaffold to obtain potent and selective human A3 adenosine receptor antagonists: new insights into the receptor-antagonist recognition” (J Med Chem, 2009)
